Experimental data from PMC10848874 (Bioorganic & medicinal chemistry, 2023).
Entries after “also recorded” stand apart in the source; their conditions may differ.

Key:
PANC-1 cells = experiment: Wound healing; assay type: cell-based, human; details: for Scratch gap closure: PANC-1 cells, 37 °C, 5% CO2; for PANC-1 cell migration in wound healing assay (in words): 0.5 and 1 μM
In short: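 PANC-1 cells in DMEM with 10% heat-inactivated FBS and 30 μg/mL gentamicin were seeded at about 1 × 10⁵ cells per well in 6-well plates and grown to 70–80% confluency. Each well was scratched with a sterile pipette tip, then medium and detached cells were removed. Duplicate wells received 0.5 or 1 μM test compound or control (final DMSO ≤0.2%). Closure was imaged by automated microscopy (4X) for 48 h.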

[1] = tested on: purified bovine brain tubulin; experiment: Inhibition of tubulin polymerization; assay type: biochemical; details: oxetane analogues compared with their ketone counterparts
In short: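 Bovine brain tubulin at 1 mg/mL (10 μM) in 0.8 M monosodium glutamate (pH 6.6) with 4% (v/v) DMSO and varied test compound concentrations, preincubated 15 min at 30 °C without GTP. The mix was chilled to 0 °C, then GTP added (0.1 mM final), and warmed to 30 °C over about 30 s.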

| Structure (SMILES) | Scratch gap closure (PANC-1 cells; 0.5 μM compound) | Scratch gap closure (PANC-1 cells; 1 μM compound) | PANC-1 cell migration in wound healing assay (in words) (PANC-1 cells) | Inhibition of tubulin polymerization (in words) [1] |
| --- | --- | --- | --- | --- |
| COc1cc(C2(c3c(-c4ccccc4)[nH]c4c(OC)cccc34)COC2)cc(OC)c1OC [Compound 5h, 7-Methoxy-2-phenyl-3-(3-(3,4,5-trimethoxyphenyl)oxetan-3-yl)-1H-indole] | gap is not closed after 48 h | gap remains open after 48 h | inhibited PANC-1 cell migration | at most weakly active as inhibitors of tubulin polymerization; also recorded: no significant tubulin assembly inhibition activity |
| COc1cc(C2(c3c(-c4ccccc4)[nH]c4cc(Br)ccc34)COC2)cc(OC)c1OC [Compound 5c, 6-Bromo-2-phenyl-3-(3-(3,4,5-trimethoxyphenyl)oxetan-3-yl)-1H-indole] | gap is not completely closed after 40 h | gap remains open after 40 h | inhibited PANC-1 cell migration | at most weakly active as inhibitors of tubulin polymerization; also recorded: no significant tubulin assembly inhibition activity |
| COc1ccc2c(C3(c4cc(OC)c(OC)c(OC)c4)COC3)c(-c3ccc(OC)c(O)c3)[nH]c2c1 [Compound 5m, 2-Methoxy-5-(6-methoxy-3-(3-(3,4,5-trimethoxyphenyl)oxetan-3-yl)-1H-indol-2-yl)phenol] | – | – | – | at most weakly active as inhibitors of tubulin polymerization; also recorded: no significant tubulin assembly inhibition activity |
| COc1ccc2[nH]c(-c3ccccc3)c(C3(c4cc(OC)c(OC)c(OC)c4)COC3)c2c1 [Compound 5l, 5-Methoxy-2-phenyl-3-(3-(3,4,5-trimethoxyphenyl)oxetan-3-yl)-1H-indole] | – | – | – | at most weakly active as inhibitors of tubulin polymerization; also recorded: no significant tubulin assembly inhibition activity |
| COc1cc(C2(c3c(-c4ccccc4)[nH]c4cc(Cl)ccc34)COC2)cc(OC)c1OC [Compound 5k, 6-Chloro-2-phenyl-3-(3-(3,4,5-trimethoxyphenyl)oxetan-3-yl)-1H-indole] | – | – | – | at most weakly active as inhibitors of tubulin polymerization; also recorded: no significant tubulin assembly inhibition activity |
